Results as given in ChEMBL document CHEMBL1629517, “Molecular properties prediction, synthesis and antimicrobial activity of some newer oxadiazole derivatives” (2010).
Converted amounts (≈) assume the structure as drawn.

Columns and labels:
[1] = test system: Bacillus subtilis; assay: Antibacterial activity against Bacillus subtilis ATCC 6633 at 100 ug/ml after 24 hrs by disc-diffusion method; assay type: functional; conditions: ATCC 6633, 24 h, read-out: IZ
[2] = test system: Escherichia coli; assay: Antibacterial activity against Escherichia coli ATCC 25922 at 100 ug/ml after 24 hrs by disc-diffusion method; assay type: functional; conditions: ATCC 25922, 24 h, read-out: IZ
[3] = test system: Candida albicans; assay: Antifungal activity against Candida albicans at 200 ug/ml after 48 hrs by agar diffusion method; assay type: functional; conditions: read-out: IZ
Procedure, shortened: (§1)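 Agar well diffusion on Sabouraud agar (peptone 1 g, D-glucose 4 g, agar 2 g per 100 ml water, pH 5.7). Plates were lawned with a saline suspension of spores, excess was decanted, and plates were dried 1 h at 37 °C. Compounds in DMSO went into punched wells, and inhibition zones were measured against controls, with voriconazole as standard.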

[4] = test system: Staphylococcus aureus; assay: Antibacterial activity against Staphylococcus aureus ATCC 25923 after 24 hrs by broth dilution technique; assay type: functional; conditions: ATCC 25923, 24 h
Procedure, shortened: (§2)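 MIC by broth dilution: nutrient broth containing logarithmic two-fold serial dilutions of compound was inoculated with about 5 × 10⁵ c.f.u. of actively dividing bacteria.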

[5] = test system: Bacillus subtilis; assay: Antibacterial activity against Bacillus subtilis ATCC 6633 after 24 hrs by broth dilution technique; assay type: functional; conditions: ATCC 6633, 24 h; procedure, shortened: as §2
[6] = test system: Escherichia coli; assay: Antibacterial activity against Escherichia coli ATCC 25922 after 18 to 24 hrs; assay type: functional
[7] = test system: Candida albicans; assay: Antifungal activity against Candida albicans at 100 ug/ml after 48 hrs by agar diffusion method; assay type: functional; conditions: read-out: IZ; procedure, shortened: as §1
[8] = test system: Aspergillus niger; assay: Antifungal activity against Aspergillus niger after 48 hrs; assay type: functional
[9] = test system: Pseudomonas aeruginosa; assay: Antibacterial activity against Pseudomonas aeruginosa ATCC 27853 after 24 hrs by broth dilution technique; assay type: functional; conditions: ATCC 27853, 24 h; procedure, shortened: as §2
[10] = test system: Bacillus subtilis; assay: Antibacterial activity against Bacillus subtilis ATCC 6633 at 200 ug/ml after 24 hrs by disc-diffusion method; assay type: functional; conditions: ATCC 6633, 24 h, read-out: IZ
[11] = test system: Pseudomonas aeruginosa; assay: Antibacterial activity against Pseudomonas aeruginosa ATCC 27853 at 200 ug/ml after 24 hrs by disc-diffusion method; assay type: functional; conditions: ATCC 27853, 24 h, read-out: IZ
[12] = test system: Candida albicans; assay: Antifungal activity against Candida albicans after 48 hrs; assay type: functional
[13] = test system: Staphylococcus aureus; assay: Antibacterial activity against Staphylococcus aureus ATCC 25923 after 18 to 24 hrs; assay type: functional
[14] = test system: Aspergillus niger; assay: Antifungal activity against Aspergillus niger at 200 ug/ml after 48 hrs by agar diffusion method; assay type: functional; conditions: read-out: IZ; procedure, shortened: as §1
[15] = test system: Escherichia coli; assay: Antibacterial activity against Escherichia coli ATCC 25922 after 24 hrs by broth dilution technique; assay type: functional; conditions: ATCC 25922, 24 h; procedure, shortened: as §2
[16] = test system: Bacillus subtilis; assay: Antibacterial activity against Bacillus subtilis ATCC 6633 after 18 to 24 hrs; assay type: functional
[17] = test system: Pseudomonas aeruginosa; assay: Antibacterial activity against Pseudomonas aeruginosa ATCC 27853 at 100 ug/ml after 24 hrs by disc-diffusion method; assay type: functional; conditions: ATCC 27853, 24 h, read-out: IZ
[18] = test system: Aspergillus niger; assay: Antifungal activity against Aspergillus niger at 100 ug/ml after 3 to 4 days by agar diffusion method; conditions: read-out: IZ
[19] = test system: Pseudomonas aeruginosa; assay: Antibacterial activity against Pseudomonas aeruginosa ATCC 27853 after 18 to 24 hrs; assay type: functional
[20] = test system: Staphylococcus aureus; assay: Antibacterial activity against Staphylococcus aureus ATCC 25923 at 200 ug/ml after 24 hrs by disc-diffusion method; assay type: functional; conditions: ATCC 25923, 24 h, read-out: IZ
[21] = test system: Staphylococcus aureus; assay: Antibacterial activity against Staphylococcus aureus ATCC 25923 at 100 ug/ml after 24 hrs by disc-diffusion method; assay type: functional; conditions: ATCC 25923, 24 h, read-out: IZ
[22] = test system: Escherichia coli; assay: Antibacterial activity against Escherichia coli ATCC 25922 at 200 ug/ml after 24 hrs by disc-diffusion method; assay type: functional; conditions: ATCC 25922, 24 h, read-out: IZ

MIC [4]	MIC [5]	MIC [9]	MIC [12]	MIC [15]	SMILES	zone of inhibition at 100 µg/mL [1]	zone of inhibition at 100 µg/mL [2]	zone of inhibition at 200 µg/mL [3]	MBC [6]	zone of inhibition at 100 µg/mL [7]	zone of inhibition at 200 µg/mL [10]	zone of inhibition at 200 µg/mL [11]	MFC [12]	MBC [13]	zone of inhibition at 200 µg/mL [14]	MBC [16]	zone of inhibition at 100 µg/mL [17]	zone of inhibition at 100 µg/mL [18]	MBC [19]	zone of inhibition at 200 µg/mL [20]	also measured
12.5 µg/mL (≈ 28 µM)	6 µg/mL (≈ 13.4 µM)	25 µg/mL (≈ 55.9 µM)	25 µg/mL (≈ 55.9 µM)	12.5 µg/mL (≈ 28 µM)	COc1cc(/C=C/C(=O)c2ccccc2)ccc1OCc1nnc(-c2ccc(Cl)cc2)o1	9 mm	16 mm	15 mm	25 µg/mL (≈ 55.9 µM)	12 mm	11 mm	22 mm	50 µg/mL (≈ 112 µM)	25 µg/mL (≈ 55.9 µM)	20 mm	12.5 µg/mL (≈ 28 µM)	19 mm	18 mm	50 µg/mL (≈ 112 µM)	14 mm	MFC [8]: 25 µg/mL (≈ 55.9 µM); MIC [8]: 12.5 µg/mL (≈ 28 µM); zone of inhibition at 100 µg/mL [21]: 12 mm; zone of inhibition at 200 µg/mL [22]: 18 mm
12.5 µg/mL (≈ 27.4 µM)	12.5 µg/mL (≈ 27.4 µM)	12.5 µg/mL (≈ 27.4 µM)	12.5 µg/mL (≈ 27.4 µM)	6 µg/mL (≈ 13.1 µM)	COc1ccc(C(=O)/C=C/c2ccc(OCc3nnc(-c4ccc(C)cc4)o3)c(OC)c2)cc1	12 mm	19 mm	18 mm	25 µg/mL (≈ 54.8 µM)	16 mm	14 mm	24 mm	25 µg/mL (≈ 54.8 µM)	25 µg/mL (≈ 54.8 µM)	23 mm	25 µg/mL (≈ 54.8 µM)	23 mm	20 mm	25 µg/mL (≈ 54.8 µM)	17 mm	MFC [8]: 25 µg/mL (≈ 54.8 µM); MIC [8]: 12.5 µg/mL (≈ 27.4 µM); zone of inhibition at 100 µg/mL [21]: 15 mm; zone of inhibition at 200 µg/mL [22]: 21 mm
6 µg/mL (≈ 13.1 µM)	12.5 µg/mL (≈ 27.3 µM)	12.5 µg/mL (≈ 27.3 µM)	12.5 µg/mL (≈ 27.3 µM)	6 µg/mL (≈ 13.1 µM)	COc1cc(/C=C/C(=O)c2ccc(O)cc2)ccc1OCc1nnc(COc2ccccc2)o1	14 mm	20 mm	19 mm	12.5 µg/mL (≈ 27.3 µM)	17 mm	16 mm	27 mm	25 µg/mL (≈ 54.5 µM)	12.5 µg/mL (≈ 27.3 µM)	24 mm	25 µg/mL (≈ 54.5 µM)	25 mm	22 mm	25 µg/mL (≈ 54.5 µM)	18 mm	MFC [8]: 12.5 µg/mL (≈ 27.3 µM); MIC [8]: 6 µg/mL (≈ 13.1 µM); zone of inhibition at 100 µg/mL [21]: 17 mm; zone of inhibition at 200 µg/mL [22]: 22 mm
12.5 µg/mL (≈ 30.3 µM)	25 µg/mL (≈ 60.6 µM)	25 µg/mL (≈ 60.6 µM)	12.5 µg/mL (≈ 30.3 µM)	12.5 µg/mL (≈ 30.3 µM)	COc1cc(/C=C/C(=O)c2ccccc2)ccc1OCc1nnc(-c2ccccc2)o1	13 mm	19 mm	18 mm	25 µg/mL (≈ 60.6 µM)	16 mm	14 mm	25 mm	25 µg/mL (≈ 60.6 µM)	50 µg/mL (≈ 121 µM)	25 mm	50 µg/mL (≈ 121 µM)	23 mm	21 mm	50 µg/mL (≈ 121 µM)	18 mm	MFC [8]: 25 µg/mL (≈ 60.6 µM); MIC [8]: 12.5 µg/mL (≈ 30.3 µM); zone of inhibition at 100 µg/mL [21]: 16 mm; zone of inhibition at 200 µg/mL [22]: 20 mm
6 µg/mL (≈ 14.1 µM)	6 µg/mL (≈ 14.1 µM)	12.5 µg/mL (≈ 29.3 µM)	12.5 µg/mL (≈ 29.3 µM)	6 µg/mL (≈ 14.1 µM)	COc1cc(/C=C/C(=O)c2ccccc2)ccc1OCc1nnc(-c2ccc(C)cc2)o1	12 mm	19 mm	16 mm	25 µg/mL (≈ 58.6 µM)	15 mm	14 mm	25 mm	25 µg/mL (≈ 58.6 µM)	25 µg/mL (≈ 58.6 µM)	22 mm	12.5 µg/mL (≈ 29.3 µM)	23 mm	20 mm	50 µg/mL (≈ 117 µM)	16 mm	zone of inhibition at 100 µg/mL [21]: 15 mm; zone of inhibition at 200 µg/mL [22]: 21 mm
